Screening results: PubChem, several laboratories
The list is not random: actives were taken first. Their share in the collection is about 4.1%.
SMARCA2 activ: activators of SMARCA2 function; MG213 cells, MMTV-luciferase reporter, dexamethasone, overnight; activation, % at 9.1 µM; 370,000 tested, 1% active; in the data active = activation above about 7.8%;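 also: 0% = vehicle wells and 100% = reference activator wells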
MPTP block: permeability transition pore inhibition | inhibition, % at 10 µM | AID 602449 | isolated mouse mitochondria, Ca2+ swelling absorbance, 30 min | 360,000 tested, 1.4% active;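 active = inhibition of 50% or more, scaled per plate between neutral and stimulator controls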;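 also: 0% = DMSO wells given calcium and 100% = 1 mM EGTA wells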
MC4R barr agon: agonists of human melanocortin 4 receptor (MC4R) beta-arrestin; P32245; U2OS MC4R beta-arrestin complementation, luminescence; percent of melanotan II response, DMSO zero; activation, % at 8.9 µM; 360,000 tested, 0.98% active; AID 540308;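 active = activation above a per-plate cutoff, the mean activation of sample wells on that plate plus 3 SD, cut at about 8% in these data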
ATG4B inh: ATG4B (human) cysteine protease inhibition; 340,000 tested, 0.51% active; inhibition, % at 8.33 µM; AID 504462; ATG4B cleavage of LC3-PLA2, NBD-HPC fluorescence, 1 h; Q9Y4P1; in the data active = inhibition above about 40%
Target sequence (Q9Y4P1 whole entry, looked up): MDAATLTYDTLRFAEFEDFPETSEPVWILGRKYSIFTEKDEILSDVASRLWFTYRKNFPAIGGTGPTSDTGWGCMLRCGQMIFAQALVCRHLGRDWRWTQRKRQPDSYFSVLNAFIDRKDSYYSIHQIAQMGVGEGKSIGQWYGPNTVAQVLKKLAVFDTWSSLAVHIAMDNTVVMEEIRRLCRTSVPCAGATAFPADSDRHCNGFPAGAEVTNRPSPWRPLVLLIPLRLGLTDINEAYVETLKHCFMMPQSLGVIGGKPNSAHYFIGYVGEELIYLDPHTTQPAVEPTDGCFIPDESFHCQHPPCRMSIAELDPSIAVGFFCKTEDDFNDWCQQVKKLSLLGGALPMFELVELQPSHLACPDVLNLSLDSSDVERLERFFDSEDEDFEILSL
MC4R antagonist: antagonists of human melanocortin 4 receptor (MC4R). 360,000 tested, 0.48% active. P32245. AID 540295. MC4R-expressing cells, MTII-stimulated cAMP, LANCE TR-FRET. inhibition, % at 6.5 µM;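 active = inhibition above its plate's cutoff, the mean of tested wells on that plate plus 3 SD, cut at about 29% in these data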;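 also: 0% = Melanotan II alone and 100% = Melanotan II plus saturating MCL0020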
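Material – human MC4R-expressing U2OS cells · Repeats – no replicates · Detection – TR-FRET with Eu-cAMP and labeled anti-cAMP, 671 nm · Times – compound 30 min, challenge 1 h, detection 1 h · Compound – single nominal compound dose of 6.5 µM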
Rh123 counter: mitochondrial membrane potential, counter-screen | shares compounds with MPTP block | isolated mitochondria, Rhodamine 123 fluorescence | AID 624504 | 5,000 tested, 78% active | inhibition, % at 10 µM; in the data active = inhibition above about 22%;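 also: 0% = DMSO vehicle and 100% = positive control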
MPTP abs DR: dose response confirmation of mitochondrial permeability transition pore inhibitors; shares compounds with MPTP block; isolated mitochondria swelling, absorbance; IC50, µM; 780 tested, 58% active; AID 651561; in the data active = IC50 below about 20 µM
MPTP counter DR: counter-screen for mitochondrial permeability transition pore inhibitors, dose response; shares compounds with MPTP block; IC50, µM; 780 tested, 49% active; isolated mitochondria counterscreen, fluorescence read-out; in the data active = IC50 below about 80 µM
The depositor's hits bear a star.

Screening C/C(=N\Nc1nc2ccccc2[nH]1)c1cc2ccccc2o1 returned SMARCA2 activ 4, MPTP block 16, MC4R barr agon 5, ATG4B inh -8 and MC4R antagonist -3.
For COC(=O)[C@]12C[C@H](CC(=O)N3CCSCC3)C(=O)N(Cc3ccc(Cl)cc3Cl)C1=C[C@H](C(C)(C)C)O[C@@H]2C the results were SMARCA2 activ -6.
For O=C(COc1ccc2ccccc2c1)Nc1cccc(C(=O)Nc2ccccc2C(=O)O)c1 the results were SMARCA2 activ 2, MPTP block 79*, MC4R barr agon 0, ATG4B inh 12, MC4R antagonist 7 and Rh123 counter 57*.
Screening O=C(OCc1cn(Cc2ccc(F)cc2F)nn1)N1CCCC1 returned SMARCA2 activ 0.
`Cc1ccc(NC(=O)OCCCN2C(=O)CCC23CCC(C)CC3)cc1` (centres undefined) gave SMARCA2 activ 5.
Screening Cc1ccc(NC(CC(=O)c2ccccc2)c2ccc(F)cc2)cc1 (centres undefined) returned SMARCA2 activ -2, MPTP block 3, MC4R barr agon 1, ATG4B inh 4 and MC4R antagonist 5.
`FC(F)Oc1ccc(NC(=S)NC23CC4CC(CC(C4)C2)C3)cc1` gave SMARCA2 activ -1, MPTP block 54*, MC4R barr agon 2, ATG4B inh -2, MC4R antagonist -5 and Rh123 counter 95*.
CNC(=O)CC12CC3CC(CC(C3)C1)C2 was read as SMARCA2 activ 0, MPTP block -1, MC4R barr agon -3, ATG4B inh -6 and MC4R antagonist 9.
For Cc1sc2ncnc(NCC3COc4ccccc4O3)c2c1C (centres undefined) the results were SMARCA2 activ -6, MPTP block 100*, MC4R barr agon 0, ATG4B inh -5, MC4R antagonist 1 and Rh123 counter 95*.
CCn1c(Cc2cccs2)nnc1SCC(=O)Nc1cccc2ccccc12 was read as SMARCA2 activ 0.
`O=C(Nc1ccc(Cl)cc1)C1=Cc2cc(Cl)ccc2OC1` gave SMARCA2 activ 0, MPTP block 99*, MC4R barr agon -1, ATG4B inh -5, MC4R antagonist 1 and Rh123 counter 113*.
CN(C)c1ccc(NC(=O)CCN2C(=O)c3cccc([N+](=O)[O-])c3C2=O)cc1 was read as SMARCA2 activ -3, MPTP block 0, MC4R barr agon 1, ATG4B inh 3 and MC4R antagonist 11.
CCc1nnc(NC(=O)Cc2c[nH]c3ccccc23)s1 was read as SMARCA2 activ -3, MPTP block 0, MC4R barr agon -1, ATG4B inh 0 and MC4R antagonist 18.
COc1cccc(OCCn2cc(C(C)=O)c3ccccc32)c1 was read as SMARCA2 activ -6, MPTP block 61*, MC4R barr agon -1, ATG4B inh -15, MC4R antagonist -6 and Rh123 counter 56*.
Screening O=c1[nH]c2ccccc2nc1-c1c[nH]c2ccccc12 returned SMARCA2 activ 0, MPTP block 1, MC4R barr agon 0, ATG4B inh -18 and MC4R antagonist 8.
`CCN1/C(=C/c2ccc3cc(C)ccc3[n+]2CC)Sc2ccccc21` gave SMARCA2 activ -7, MPTP block 105*, MC4R barr agon 0, ATG4B inh 15, MC4R antagonist -34 and Rh123 counter 96*.
`COc1ccc2ccccc2c1C=Nn1c(-c2n[nH]c3c2CCC3)n[nH]c1=S` gave SMARCA2 activ -1.
`CCOC(=O)c1sc(NC(=O)Nc2ccc(Cl)cc2)cc1C` gave SMARCA2 activ -6, MPTP block 116*, MC4R barr agon -1, ATG4B inh -5, MC4R antagonist 3 and Rh123 counter 47*.
For Cc1[nH]n(-c2ccc(F)cc2)c(=O)c1/C=N/c1sc2c(c1C#N)CCCC2 the results were SMARCA2 activ 1, MPTP block 106*, MC4R barr agon 0, ATG4B inh 2, MC4R antagonist 13 and Rh123 counter 25*.
For CC(=O)CC[C@H]1CC[C@]2(CCCN(Cc3nccn3C)C2)O1 the results were SMARCA2 activ -1.
Screening COC(=O)c1cc2c(c3c4cc(F)ccc4n(S(=O)(=O)c4cccc(C)c4)c13)C(=O)N(Cc1ccccc1OC)C2 returned SMARCA2 activ -4.
Screening O=C(NC1C/C(=N/O)c2cc3c(cc21)OCO3)C(F)(F)F (centres undefined) returned SMARCA2 activ -3, MPTP block 145*, MC4R barr agon -1, ATG4B inh -14, MC4R antagonist -1, Rh123 counter -8, MPTP abs DR >100 and MPTP counter DR >80.
`CCOC(=O)c1ccc(NC(=O)CCc2nc(-c3ccc(Cl)cc3)no2)cc1` gave SMARCA2 activ -2, MPTP block 97*, MC4R barr agon 2, ATG4B inh -12, MC4R antagonist 5 and Rh123 counter 81*.
For Cc1ccc(OCC(O)CNCc2ccc(F)cc2)cc1 (centres undefined) the results were SMARCA2 activ -1, MPTP block 85*, MC4R barr agon -1, ATG4B inh -9, MC4R antagonist -1, Rh123 counter -9, MPTP abs DR 9.2* and MPTP counter DR >80.
`Cc1nn(CCC(=O)NNC(=O)NCc2ccccc2)c(C)c1[N+](=O)[O-]` gave SMARCA2 activ -4.
CC1CCN(C(=O)N2c3ccccc3Sc3ccccc32)CC1 was read as SMARCA2 activ -2, MPTP block 65*, MC4R barr agon 0, ATG4B inh 6, MC4R antagonist 1 and Rh123 counter 34*.
Screening CCn1c2ccccc2c2cc(NC(=O)COC(=O)c3cccc(F)c3)ccc21 returned SMARCA2 activ 4.
Screening O=C(NC1CCCCN(Cc2cccc(F)c2)C1=O)c1cccc(C(F)(F)F)c1 (centres undefined) returned SMARCA2 activ -2.
Screening COc1ccccc1N1CCN(C(=O)c2ccoc2C)CC1 returned SMARCA2 activ 0, MPTP block 78*, MC4R barr agon -1, ATG4B inh -2, MC4R antagonist 0, Rh123 counter -2, MPTP abs DR >100 and MPTP counter DR >80.
`CCc1ccc(CN(C)C(=O)c2cc(COc3cccc4cnccc34)on2)cc1` gave SMARCA2 activ -6, MPTP block 99*, MC4R barr agon -1, ATG4B inh 9, MC4R antagonist 7 and Rh123 counter 103*.
CC(C)CC(=O)NC(NC(=S)Nc1sc2c(c1C#N)CCCC2)C(Cl)(Cl)Cl (centres undefined) was read as SMARCA2 activ 2, MPTP block 90*, MC4R barr agon -1, ATG4B inh -7, MC4R antagonist -2 and Rh123 counter 97*.
